According to ChEMBL document CHEMBL2163309, “Discovery of novel 2-aryl-4-benzoyl-imidazole (ABI-III) analogues targeting tubulin polymerization as antiproliferative agents” (J Med Chem, 2012):
Activity calls are given as the source filed them. The rule behind the calls is not given here.

Key:
DU-145 = assay: Antiproliferative activity against human DU145 cells after 48 hrs by SRB assay; type: functional, cell-based; settings: DU-145, 48 h
Procedure, shortened: (§1)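 Run as part of a panel of two human metastatic melanoma lines (A375, WM164) and three human prostate cancer lines (LNCaP, PC-3, Du 145), following previously described methods. Colchicine served as the positive control.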

LNCaP = assay: Antiproliferative activity against human LNCAP cells after 48 hrs by SRB assay; type: functional, cell-based
A-375 = assay: Antiproliferative activity against human A375 cells after 48 hrs by SRB assay; type: functional, cell-based; settings: A-375, 48 h; procedure, shortened: as §1
[1] = Antiproliferative activity against human WM164 cells after 48 hrs by SRB assay; type: functional, cell-based; settings: WM164, 48 h
PC-3 [2] = assay: Antiproliferative activity against human PC3 cells after 48 hrs by SRB assay; type: functional, cell-based; settings: PC-3, 48 h
Bos taurus [3] = species on record: Bos taurus; assay: Inhibition of bovine brain tubulin polymerization at 5 uM measured for every 1 min for 20 mins by spectrophotometer analysis
Procedure, shortened: (§2)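 Bovine brain tubulin (>97% pure), 0.4 mg per assay, exposed to test compound at 5 or 10 μM in 5% DMSO vehicle, with a DMSO-only control and colchicine 5 μM as positive control. Polymerization followed by absorbance at 340 nm at 37 °C, read every minute for 20 min. Percent inhibition of polymerization taken at 20 min.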

Bos taurus [4] = species on record: Bos taurus; assay: Inhibition of bovine brain tubulin polymerization at 10 uM measured for every 1 min for 20 mins by spectrophotometer analysis; procedure, shortened: as §2
Bos taurus [5] = species on record: Bos taurus; assay: Inhibition of bovine brain tubulin polymerization measured for every 1 min for 20 mins by spectrophotometer analysis; procedure, shortened: as §2
PC-3 [6] = assay: Resistance index, ratio of IC50 for human paclitaxel-resistant PC3-TxR cells to IC50 for human PC3 cells
[7] = Antiproliferative activity against human paclitaxel-resistant PC3-TxR cells after 48 hrs by SRB assay; type: functional, cell-based
Homo sapiens = species on record: Homo sapiens; settings: 10 to 1000 nM

Row | Compound | IC50 (PC-3 [2]) | inhibition (Bos taurus [3]) | inhibition (Bos taurus [4]) | inhibition (Bos taurus [5]) | IC50 (DU-145) | IC50 (LNCaP) | IC50 (A-375) | IC50 [1] | Ratio IC50 (PC-3 [6]) | IC50 [7] | inhibition (Homo sapiens)
1 | COc1cc2c(c(OC)c1OC)-c1ccc(OC)c(=O)cc1[C@@H](NC(C)=O)CC2 [COLCHICINE] | 11.5 nM | – | – | – | 11.2 nM | 16.3 nM | 20.6 nM | 29 nM | – | – | –
2 | COc1cc(C(=O)c2cnc(-c3c[nH]c4ccccc34)[nH]2)cc(OC)c1OC [SABIZABULIN] | 3.7 nM | 70% | Active | Dose-dependent effect | 3.9 nM | 2.8 nM | 3.2 nM | 5.3 nM | 1 | 3.7 nM | inactive
3 | COc1cc(C(=O)c2c[nH]c(-c3csc4ccccc34)n2)cc(OC)c1OC | 20.8 nM | inactive | 30% | Dose-dependent effect | 51.2 nM | 29.1 nM | 41 nM | 45.7 nM | 0.9 | 98.6 nM | –

More lines, main results first:

Row | IC50 (PC-3 [2]) | inhibition (Bos taurus [3]) | inhibition (Bos taurus [4]) | inhibition (Bos taurus [5]) | Compound | IC50 (DU-145) | IC50 (LNCaP) | IC50 (A-375) | IC50 [1] | Ratio IC50 (PC-3 [6]) | IC50 [7] | inhibition (Homo sapiens)
4 | 33.3 nM | 30% | 60% | Dose-dependent effect | COc1cc(C(=O)c2c[nH]c(-c3coc4ccccc34)n2)cc(OC)c1OC | 45 nM | 14.1 nM | 53.4 nM | 73.6 nM | 1 | 42.8 nM | –
5 | 33.3 nM | 67% | 85% | Dose-dependent effect | COc1cc(C(=O)c2c[nH]c(-c3cn(S(=O)(=O)c4ccccc4)c4ccccc34)n2)cc(OC)c1OC | 189 nM | 107 nM | 414 nM | 166 nM | 0.9 | 27.6 nM | –
6 | 20.8 nM | 65% | 80% | Dose-dependent effect | COc1cc(C(=O)c2cn(C)c(-c3cn(C)c4ccccc34)n2)cc(OC)c1OC | 76.5 nM | 35.9 nM | 18.8 nM | 24.2 nM | 1.1 | 22.4 nM | –
7 | 0.4 nM | – | – | – | CC(=O)O[C@H]1C(=O)[C@@]2(C)[C@H]([C@H](OC(=O)c3ccccc3)[C@]3(O)C[C@H](OC(=O)[C@H](O)[C@@H](NC(=O)c4ccccc4)c4ccccc4)C(C)=C1C3(C)C)[C@]1(OC(C)=O)CO[C@@H]1C[C@@H]2O [PACLITAXEL] | – | – | – | – | – | 188 nM | –
